Our source for the Radiolabel recovery, AUCt and Cmax values is ChEMBL document CHEMBL3525963, “Tissue distribution and elimination of [14C]apixaban in rats” (Drug Metab Dispos, 2011).

What all share (type): ADME, organism-based
What all share (design): dose 5 mg/kg, dosed compound name [14C]-apixaban, route oral
Holding throughout (details): in vivo

In series [1] the test system is Rattus norvegicus. In words: Biodistribution in female Sprague-Dawley rat bone marrow at 5 mg/kg, po administered as single dose measured after 24 hrs. In short, it runs like this:
(§1)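 Quantitative whole-body autoradiography was run after a single 5 mg/kg (100 μCi/kg) oral gavage to fasted female or pregnant SD rats, one rat per time point. Carcasses were frozen in hexane/dry ice, and 40 µm sagittal sections were dried at −20°C for at least 48 h. Sections were exposed to a phosphor plate alongside [14C]glucose standards (0.001–6.5 µCi/g). Results are µg eq/g, with LLOQ 0.037 µg eq/g.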

The test system of series [2] is Rattus norvegicus. The series is described as follows: Biodistribution in pregnant Sprague-Dawley rat bone marrow at 5 mg/kg, po administered as single dose measured after 4 hrs.
Series [3] deals with Rattus norvegicus. In words: Biodistribution in male Sprague-Dawley rat kidney cortex at 5 mg/kg, po administered as single dose measured after 0.5 hrs.
Series [4] has as its system Rattus norvegicus. In words: Biodistribution in fetal brain of pregnant Sprague-Dawley rat at 5 mg/kg, po administered as single dose measured after 0.5 hrs. In short, it runs like this: (§2)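 Pregnant SD rats received a single oral gavage of [14C]apixaban at 5 mg/kg (100 μCi/kg; 1.0 mg/mL, 20 μCi/mL in 0.5% Tween 80/Labrafil) after fasting, one dam per time point. Frozen carcasses were cut into 40 µm sagittal sections and read by phosphor-imaging QWBA against [14C]glucose standards. Fetal tissue radioactivity is reported as µg eq/g, with LLOQ 0.037 µg eq/g.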

The test system of the next series is Harderian gland. The series is described as follows: Biodistribution in female Sprague-Dawley rat harderian gland at 5 mg/kg, po administered as single dose measured after 24 hrs. In short, it runs like this: as §1
Series [5] concerns Rattus norvegicus. In words: Biodistribution in female Sprague-Dawley rat bone marrow at 5 mg/kg, po administered as single dose measured after 72 hrs. In short, it runs like this: as §1
Series [6] concerns Rattus norvegicus. The series is described as follows: Biodistribution in female Sprague-Dawley rat pituitary gland at 5 mg/kg, po administered as single dose measured after 8 hrs. In short, it runs like this: (§3)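 [14C]apixaban (20 μCi/mL in dosing solution) in 0.5% Tween 80 in Labrafil given by oral gavage to fasted female rats, 206-213 g, at 100 μCi/kg. One rat per time point was euthanized and snap-frozen. Sagittal 40 µm whole-body sections were read by QWBA phosphor imaging against [14C]glucose standards. Results are in µg eq apixaban/g, with LLOQ 0.037 μg eq/g.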

Series [7] concerns Lung. In words: Biodistribution in male Sprague-Dawley rat lung at 5 mg/kg, po administered as single dose measured after 72 hrs. In short, it runs like this: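 Fasted male SD rats (225-252 g) each received one oral gavage dose of [14C]apixaban, 5 mg/kg (100 μCi/kg), in 0.5% Tween 80/Labrafil vehicle. One rat was killed per time point, from 0.5 to 168 h. Frozen carcasses were cut into 40 µm sagittal whole-body sections and read by QWBA phosphor imaging against [14C]glucose calibrants. Results are in µg apixaban eq/g; BLQ <0.037 µg eq/g.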

Series [8] can be described thus: Drug level in lactating Sprague-Dawley rat milk at 5 mg/kg, po administered as single dose after 6 hrs.
A further series relates to Heart. In words: Biodistribution in female Sprague-Dawley rat heart at 5 mg/kg, po administered as single dose measured after 1 hr. In short, it runs like this: (§4)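 [¹⁴C]Apixaban given by oral gavage at 5 mg/kg (100 μCi/kg) in 0.5% Tween 80 in Labrafil (1.0 mg/mL dosing solution) to rats fasted overnight through 4 h post-dose. One rat per time point; carcass frozen in hexane/dry ice. Quantitative whole-body autoradiography used 40 µm sagittal sections and a phosphor imaging plate calibrated with [¹⁴C]glucose standards (0.001–6.5 μCi/g). Read-out in µg eq apixaban/g; LLOQ 0.037 μg eq/g.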

The subject of the next series is Adrenal gland. The series is described as follows: Biodistribution in male Sprague-Dawley rat adrenal gland at 5 mg/kg, po administered as single dose measured after 8 hrs. In short, it runs like this:
as §4

The next series relates to Liver. In words: Biodistribution in pregnant Sprague-Dawley rat liver at 5 mg/kg, po administered as single dose measured after 48 hrs. In short, it runs like this: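 Fasted pregnant SD rats (n=6, 270-319 g) each received one oral gavage dose of [14C]apixaban, 5 mg/kg (100 μCi/kg), in 0.5% Tween 80/Labrafil. One rat was killed at each of 0.5, 1, 4, 8, 24 and 48 h. Carcasses were frozen in hexane/dry ice, cut into 40 µm sagittal sections, exposed to phosphor plates and quantified against [14C]glucose standards as µg eq/g. LLOQ was 0.037 µg eq/g.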

The subject of series [9] is Blood. The series is described as follows: AUC (0 to t) in lactating Sprague-Dawley rat blood at 5 mg/kg, po administered as single dose.
Another series has as its system Pancreas. In words: Biodistribution in pregnant Sprague-Dawley rat pancreas at 5 mg/kg, po administered as single dose measured after 0.5 hrs.
Series [10] concerns Rattus norvegicus. The series is described as follows: Biodistribution in male Sprague-Dawley rat kidney cortex at 5 mg/kg, po administered as single dose measured after 8 hrs.
In series [11] the test system is Rattus norvegicus. In words: Biodistribution in fetal brain of pregnant Sprague-Dawley rat at 5 mg/kg, po administered as single dose measured after 1 hr. In short, it runs like this:
as §2

Series [12] relates to Rattus norvegicus. The series is described as follows: Biodistribution in fetal liver of pregnant Sprague-Dawley rat at 5 mg/kg, po administered as single dose measured after 1 hr. In short, it runs like this: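 Pregnant rats, 270-319 g and fasted overnight, received [14C]apixaban by oral gavage at 100 μCi/kg in 0.5% Tween 80/Labrafil. One dam per time point was euthanized and frozen in hexane/dry ice. Fetal tissue radioactivity was measured by QWBA on 40 µm sagittal sections calibrated with [14C]glucose standards. Values are in µg eq/g, with LLOQ 0.037 μg eq/g.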

The test system of series [13] is Rattus norvegicus. In words: Biodistribution in female Sprague-Dawley rat salivary gland at 5 mg/kg, po administered as single dose measured after 8 hrs. In short, it runs like this:
as §3

The subject of series [14] is Rattus norvegicus. The series is described as follows: Biodistribution in pregnant Sprague-Dawley rat salivary gland at 5 mg/kg, po administered as single dose measured after 24 hrs. In short, it runs like this:
(§5)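 Pregnant SD rats (270-319 g) were fasted overnight and given one oral gavage of 5 mg/kg (100 μCi/kg) in 0.5% Tween 80 in Labrafil. One rat was euthanized per time point (0.5, 1, 4, 8, 24, 48 h) and the carcass frozen. 40 µm sagittal sections were phosphor-imaged against [14C]glucose standards and results reported as µg eq/g; LLOQ 0.037 µg eq/g.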

Series [15] has as its system Rattus norvegicus. In words: Biodistribution in pregnant Sprague-Dawley rat amnion at 5 mg/kg, po administered as single dose measured after 8 hrs.
The test system of series [16] is Lung. The series is described as follows: Biodistribution in female Sprague-Dawley rat lung at 5 mg/kg, po administered as single dose measured after 1 hr. In short, it runs like this: as §4
Series [17] deals with Rattus norvegicus. The series is described as follows: Biodistribution in pregnant Sprague-Dawley rat pituitary gland at 5 mg/kg, po administered as single dose measured after 8 hrs.
The next series concerns Spleen. In words: Biodistribution in pregnant Sprague-Dawley rat spleen at 5 mg/kg, po administered as single dose measured after 48 hrs. In short, it runs like this: as §5
Series [18] relates to Blood. In words: Cmax in female Sprague-Dawley rat blood at 5 mg/kg, po administered as single dose. In short, it runs like this: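 Fasted male, female or pregnant SD rats received a single oral gavage of 5 mg/kg (100 μCi/kg) in 0.5% Tween 80/Labrafil. One rat was killed per time point, up to 168 h (48 h for pregnant). Blood was collected into K3EDTA. Blood radioactivity came from autoradiogram or LSC data, and Cmax was taken from the concentration-time profile.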

`COc1ccc(-n2nc(C(N)=O)c3c2C(=O)N(c2ccc(N4CCCC[14C]4=O)cc2)CC3)cc1`: the Radiolabel recovery entry in the series on Rattus norvegicus [1] is given as “Not detected assumed BLQ”; with Rattus norvegicus [2], 0.46 ugequiv/g; in the series on Rattus norvegicus [3], 0.81 ugequiv/g; in the series on Rattus norvegicus [4], less than 0.037 ugequiv/g; in the series on Harderian gland, “Not detected assumed BLQ”; in the series with Rattus norvegicus [5] it was “Not detected assumed BLQ”. The Radiolabel recovery in the series with Rattus norvegicus [6] was 0.22 ugequiv/g; with Lung [7], “Not detected assumed BLQ”; in series [8], 8.92 µg/mL; in the series on Heart it was 0.54 ugequiv/g; with Adrenal gland, 0.17 ugequiv/g; in the series with Liver, “Not detected assumed BLQ”. The Radiolabel recovery is 0.89 ugequiv/g with Pancreas; 0.88 ugequiv/g in the series on Rattus norvegicus [10]; 0.05 ugequiv/g in the series with Rattus norvegicus [11]; 0.22 ugequiv/g with Rattus norvegicus [12]; 0.13 ugequiv/g with Rattus norvegicus [13]; “Not detected assumed BLQ” with Rattus norvegicus [14]. Besides, the Radiolabel recovery in the series on Rattus norvegicus [15] is 2.12 ugequiv/g; in the series with Lung [16], 0.883 ugequiv/g; with Rattus norvegicus [17], 0.19 ugequiv/g; with Spleen, “Not detected assumed BLQ”. The AUCt in the series with Blood [9] stood at 1940 ngequiv.hr/g. Besides, the Cmax in the series with Blood [18] came to 880 ngequiv/g.
